Bioassay records from PubChem.
In the library only some 2.1% were active in any assay of this set; here they are far more common.
cardiac RTF act = increases calcium sensitivity of human cardiac regulated thin filaments; P19429+P45379; IANBD-labeled TnC RTF fluorescence at EC20 calcium; 0% EC20 calcium, 100% full calcium; activation, % at 7.2 µM; 340,000 tested, 0.24% active; AID 493008;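 active = activation above the mean over all tested compounds plus 3 SD, cut at about 30% in these data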;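 also: rise in fluorescence read as greater calcium sensitivity of cardiac thin filaments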
ARNT TACC3 PPI = ARNT/TACC3 interaction disruption | Q9Y6A5 | AlphaScreen His-ARNT PAS-B/GST-TACC3 binding, luminescence; TACC3 fragment carries E629A point mutation | inhibition, % at 9.99 µM | 390,000 tested, 0.66% active;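 active = mean inhibition of replicates at least 50% and at least half of replicates each reaching 50%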;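 also: 0% = complete ARNT plus TACC3 wells and 100% = ARNT alone without TACC3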
UCH37 inh = human UCH37 deubiquitinating enzyme inhibition; Q9Y5K5; purified proteasome/UCH37, Ub-AMC cleavage fluorescence; inhibition, % (test concentration not listed); 330,000 tested, 0.33% active; AID 588478;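 active = mean inhibition over replicate wells above about 20%, limit read from the data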;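 also: 0% = compound-free wells with enzyme and 100% = wells lacking proteasome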
Target sequence (Q9Y5K5 whole entry, looked up): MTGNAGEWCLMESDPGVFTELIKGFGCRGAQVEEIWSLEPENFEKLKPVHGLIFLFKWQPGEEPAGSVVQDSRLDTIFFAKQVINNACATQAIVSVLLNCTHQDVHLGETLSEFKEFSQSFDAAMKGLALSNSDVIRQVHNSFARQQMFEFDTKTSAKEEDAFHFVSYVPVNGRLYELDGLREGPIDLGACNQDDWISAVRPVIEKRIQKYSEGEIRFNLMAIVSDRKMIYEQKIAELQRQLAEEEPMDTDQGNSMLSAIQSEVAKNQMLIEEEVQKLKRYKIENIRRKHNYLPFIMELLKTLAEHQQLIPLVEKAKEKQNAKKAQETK
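System: Proteasome-associated human UCH37 deubiquitinase; Input: 0.15 nM proteasome in added enzyme buffer; Also added: Ub-AMC substrate from 1 µM stock; Incubation: 30 min compound-proteasome preincubation then 25 min substrate reaction, room temperature; Detection: fluorescence, ex 355 nm, em 460 nm; Read-out: % inhibition of Ub-AMC cleavage fluorescence; Benchmarks: no-proteasome and no-compound wells.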
Cardiac RTF inh = cardiac RTF calcium desensitization. P19429+P45379. IANBD-labeled cardiac RTF, Ca2+ fluorescence. inhibition, % at 7.15 µM. 340,000 tested, 0.12% active. AID 493244;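 active = inhibition above the mean inhibition of all tested compounds plus 3 SD, cut at about 17% in these data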;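 also: assay run at fixed EC70 calcium of 1.6 mM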
Efflux pump inh = blocks antifungal efflux pumps in multiplex yeast assay | S. cerevisiae Candida pump triplex, Nile Red efflux | inhibition, % at 10 µM | 330,000 tested, 0.44% active | AID 485275;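 active = plate passing quality check with inhibition over a set limit, or well fluorescence over plate mean plus 4 SD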;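 also: Nile Red retained in pooled yeast measured as flow cytometry median fluorescence; 0% = buffer negative control and 100% = Enniatin B positive control; higher means more Nile Red kept so more efflux inhibition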
Mot1-301 SUMO = inhibitors of SUMOylation pathway: yeast Mot1-301 growth rescue | S. cerevisiae Mot1-301 growth rescue, ATP luminescence, 38.5C; percent above DMSO median, 100 means doubled | growth rescue, % at 18.8 µM | 320,000 tested, 1% active;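 active = every valid replicate shows activation above 250% relative to neutral control wells; inactive = the rest, any valid replicate at or below 250%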;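 also: OY570 slx delta 5 strain wells were the positive control but not used for scaling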
Yeast Mot1 SUMO = inhibits SUMO pathway, affecting Mot1-301 yeast growth; shares compounds with Mot1-301 SUMO; S. cerevisiae Mot1-301 galactose growth, ATP luminescence, 24 h; -100 = growth of slx-deleted rescue strain; growth activity, percent, % at 42 µM; 2,300 tested, under 10 active; AID 493004;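 active = Signal drops as the depositor expects, and the fitted half-maximal dose is no more than ten times the top valid tested dose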;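 also: more negative values mean stronger growth rescue toward the control strain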
* marks the source's active call; other numbers are inactive results; nt = no result shown; + = active, no number; [ ] = remark or other dose.

SMILES	cardiac RTF act	ARNT TACC3 PPI	UCH37 inh	Cardiac RTF inh	Efflux pump inh	Mot1-301 SUMO	Yeast Mot1 SUMO
COc1cc(CN2CCC(Oc3cc(C(=O)NC4CC4)ccc3OC)CC2)cc(OC)c1	1	2	5	0	0	393*	0
CCCOc1ccc(C(=O)Nc2ccc(CN3CCOCC3)cc2)cc1	5	-5	1	-9	0	178	nt
C[C@H](NC(=O)OC(C)(C)C)C(=O)NCC1CCC(C(=O)N[C@@H](Cc2ccccc2)C(=O)O)CC1 (stereo partly drawn)	-8	nt	5	-1	1	477*	1
CSCCOC(=O)COc1ccc(C=NNC(=O)c2c(Cl)cnn2C)cc1	nt	nt	3	nt	nt	nt	nt
CN(C(=O)c1ccncc1)c1nnc(-c2cnccn2)s1	1	-2	-3	-5	0	365*	0
Cc1cc(NC(=O)c2ccc3c(c2)C(=O)N(C(C)(C)C)C3=O)no1	6	-3	4	8	0	447*	0
COc1ccccc1NS(=O)(=O)c1ccc(NN=Cc2ccccc2OCC(=O)O)c([N+](=O)[O-])c1	nt	nt	14	nt	nt	nt	nt
O=C(CC1S/C(=N/N=C/C=C/c2ccccc2)NC1=O)Nc1ccc(Cl)c(Cl)c1 (stereo not drawn)	-3	0	nt	-4	0	107	nt
Cc1nc2nc[nH]n2c(=O)c1NS(=O)(=O)c1ccc(F)cc1	9	-19	2	-1	0	13	nt
CCOC(=O)NN=Cc1c(F)c(F)c(F)c(F)c1F	nt	nt	4	nt	nt	nt	nt
COC(=O)c1ccccc1NC(=O)c1cnn2c(C)cc(C)nc12	7	2	1	1	0	892*	1
Cc1nc(-c2cccc(S(=O)(=O)N3CCOCC3)c2)cs1	9	3	7	-4	0	730*	0
Cc1ccc(C=NNC(=O)Cn2nnc(N)n2)cc1	nt	nt	5	nt	nt	nt	nt
CCOC(=O)c1sc(NC(=O)CSc2nc3c(cc2C#N)CCCCC3)c(C#N)c1C	-2	0	-3	-10	0	104	nt
COc1cc(/C=C(\C#N)C(=O)Nc2ccc(C(=O)O)cc2)ccc1OC(=O)c1cccc(F)c1	-3	3	nt	-9	0	827*	1
COC/C=C/C1=CC2=CC(=O)C(C)(OC(=O)c3cnc4ccccc4n3)C(=O)C2=CN1CCOC (stereo not drawn)	10	16	nt	4	0	519*	0
CC1C(=O)CC(c2ccccc2)N(C)C1c1ccccc1 (stereo not drawn)	1	-6	2	-6	0	537*	0
CC1(C)CCC(=O)N2CC[C@H]3C[C@H](OC(=O)Nc4ccc(Br)cc4)C[C@@H]1[C@H]32	-2	13	nt	4	0	805*	0
CC(C)c1ccc(C2C(C(=O)c3ccco3)=C(O)C(=O)N2CCN2CCOCC2)cc1 (stereo not drawn)	-4	nt	3	12	0	+	0
CNC(=S)NN=Cc1cccc(OCc2ccccc2F)c1	nt	nt	5	nt	nt	nt	nt
Nc1ncnc2nc(SCC(=O)N3CCN(c4ccccc4)CC3)[nH]c12	3	0	-7	1	0	+	0
CCCCN(C)C(=O)c1cc2c(Cl)nc3ccccc3c2s1	-5	-7	3	-3	0	433*	0
COc1ccccc1/C=C/C=NNC(=O)c1cc(-c2ccco2)[nH]n1	nt	nt	-1	nt	nt	nt	nt
O=C1CSC(=S)N1N=Cc1cccnc1	nt	nt	10	nt	nt	nt	nt
O=C(CSc1ccc(Br)cc1)Nc1ccccc1N1CCOCC1	-4	-5	1	-5	0	722*	0
O=C(CCC(=O)Nc1ccccc1Cl)NN=Cc1ccccc1	nt	nt	3	nt	nt	nt	nt
CS(=O)(=O)N1CCC(Oc2ccccc2C(=O)N2CCNC(=O)C2)CC1	3	-2	-2	-4	0	401*	0
O=C(CCCC(=O)N/N=C/c1ccccc1C(=O)O)N/N=C/c1ccccc1C(=O)O	-1	-7	nt	-15	0	419*	1
O=C(O)C1CCCN1C(=O)c1cncc(Br)c1 (stereo not drawn)	4	-7	7	-2	0	+	1
Cc1ccc(S(=O)(=O)N2CCN(CC(=O)NN=Cc3cc([N+](=O)[O-])ccc3Cl)CC2)cc1	nt	nt	0	nt	nt	nt	nt
